Measured values: ChEMBL document CHEMBL1123290, “Synthesis, antimalarial activity, and quantitative structure-activity relationships of tebuquine and a series of related 5-[(7-chloro-4-quinolinyl)amino]-3-[(alkylamino)methyl] [1,1'-biphenyl]-2-ols and N omega-oxides” (1986)

Legend:
Type in all cases: functional
Plasmodium berghei [1] = assay: Change in mean survival time of Plasmodium berghei infected mice (Mus musculus) on 1.25 mg/kg subcutaneous dose
Plasmodium berghei [2] = assay: Change in mean survival time for control (average 6.2 days) versus treated mice (Mus musculus) after 20 mg/kg subcutaneous dose
Plasmodium berghei [3] = assay: Change in mean survival time for control (average 6.2 days) versus treated mice (Mus musculus) after 160 mg/kg subcutaneous dose
Mus musculus [4] = assay: Antimalarial activity, administered as a single subcutaneous dose of 640 mg/kg, 72 hrs post infection measured as number of mice (Mus musculus) surviving at 60 days post infection
In short: (§1)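 Mice were infected with a normal drug-sensitive Plasmodium berghei strain. At 72 h postinfection each received one subcutaneous dose of compound dissolved or suspended in peanut oil, in five-mouse groups per dose. The read-out was the number of mice alive at 60 days postinfection, which were scored as cured.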

Plasmodium berghei [5] = assay: Change in mean survival time in control (average 6.2 days) versus treated mice (Mus musculus) after 80 mg/kg subcutaneous dose
Plasmodium berghei [6] = assay: Change in mean survival time of Plasmodium berghei infected mice (Mus musculus) after […] subcutaneous dose
Mus musculus [7] = assay: Antimalarial activity, administered as a single subcutaneous dose of 80 mg/kg, 72 hrs post infection measured as number of mice (Mus musculus) surviving at 60 days post infection; in short: as §1
Plasmodium berghei [8] = assay: Antimalarial activity in primary screen
Plasmodium berghei [9] = assay: Difference in mean survival time of Plasmodium berghei infected mice (Mus musculus) after 10 mg/kg subcutaneous dose
Plasmodium berghei [10] = assay: Antimalarial activity as 60-day survivors in Plasmodium berghei infected mice (Mus musculus) after single 160mg/kg subcutaneous dose 72 hr post infection; in short: as §1
Plasmodium berghei [11] = assay: (§2) Change in mean survival time for control (average 6.2 days) versus treated mice (Mus musculus) 72 hrs after […] subcutaneous dose
Plasmodium berghei [12] = assay: Antimalarial activity as 60-day survivors in infected mice (Mus musculus) after single 320mg/kg subcutaneous dose 72 hr post infection; in short: as §1
Plasmodium berghei [13] = assay: Change in mean survival time for control (average 6.2 days) versus treated mice (Mus musculus) after 320 mg/kg subcutaneous dose
Plasmodium berghei [14] = assay: Change in mean survival time of Plasmodium berghei infected mice (Mus musculus) after 5 mg/kg subcutaneous dose
Plasmodium berghei [15] = assay: Change in mean survival time for control (average 6.2 days) versus treated mice (Mus musculus) after 40 mg/kg subcutaneous dose
Plasmodium berghei [16] = assay: Antimalarial activity as 60-day survivors in infected mice (Mus musculus) after single 20 mg/kg subcutaneous dose 72hr post infection; in short: as §1
Plasmodium berghei [17] = assay: Change in mean survival time for control (average 6.2 days) versus treated mice (Mus musculus) 72 hrs after 320 mg/kg subcutaneous dose
Mus musculus [18] = assay: Antimalarial activity of compound administered as a single subcutaneous dose of 10mg/kg, 72 hrs post infection measured as number of mice (Mus musculus) surviving at 60 days post infection; in short: as §1
Plasmodium berghei [19] = assay: Change in mean survival time for control (average of 6.2 days) versus treated mice (Mus musculus) 72 hrs after 80 mg/kg subcutaneous dose
Plasmodium berghei [20] = assay: Change in mean survival time for control (average 6.2 days) versus treated mice (Mus musculus) 72 hrs after 10 mg/kg subcutaneous dose
Plasmodium berghei [21] = assay: Change in mean survival time for control (average 6.2 days) versus treated mice (Mus musculus) 72 hrs after 20 mg/kg subcutaneous dose
Plasmodium berghei [22] = assay: Change in mean survival time for control (average 6.2 days) versus treated mice (Mus musculus) 72 hrs after 640 mg/kg subcutaneous dose
Mus musculus [23] = assay: Antimalarial activity, administered as a single subcutaneous dose of 40 mg/kg, 72 hrs post infection measured as number of mice (Mus musculus) surviving at 60 days post infection; in short: as §1
Plasmodium berghei [24] = assay: Change in mean survival time for control (average 6.2 days) versus treated mice (Mus musculus) 72 hrs after 5 mg/kg subcutaneous dose
Plasmodium berghei [25] = assay: Difference in mean survival time in mice (Mus musculus) (control = 6.2 days) after single 40mg/kg subcutaneous dose 72hr post infection
Plasmodium berghei [26] = assay: as §2; remark: listed apart in the source
Plasmodium berghei [27] = assay: Change in mean survival time for control (average 6.2 days) versus treated mice (Mus musculus) 72 hrs after 160 mg/kg subcutaneous dose
Plasmodium berghei [28] = assay: Change in mean survival time for control (average 6.2 days) versus treated mice (Mus musculus) 72 hrs after […] subcutaneous dose

Row | Compound | Delta MST (Plasmodium berghei [1]) [days] | Delta MST (Plasmodium berghei [2]) [days] | Delta MST (Plasmodium berghei [3]) | No. of mice cured (Mus musculus [4]) | Delta MST (Plasmodium berghei [5]) [days] | Delta MST (Plasmodium berghei [6]) [days] | No. of mice cured (Mus musculus [7]) | ED30 (Plasmodium berghei [8]) [mg/kg] | Delta MST (Plasmodium berghei [9]) [days] | No. of mice cured (Plasmodium berghei [10]) | Delta MST (Plasmodium berghei [11]) [days] | No. of mice cured (Plasmodium berghei [12]) | Delta MST (Plasmodium berghei [13]) [days] | Delta MST (Plasmodium berghei [14]) [days] | Delta MST (Plasmodium berghei [15]) [days] | No. of mice cured (Plasmodium berghei [16]) | No. of mice cured (Mus musculus [18]) | Delta MST (Plasmodium berghei [20]) [days] | No. of mice cured (Mus musculus [23]) | Delta MST (Plasmodium berghei [26]) [days] | also measured
1 | CCN(CC)Cc1cc(Nc2cc[n+]([O-])c3cc(Cl)ccc23)cc(-c2ccc(SC)cc2)c1O | 0.1 | 6.5 | 19.9 days | 2 | 9.4 | 0.5 | 1 | 158 | 2.1 | 1 | 27.3 | 4 | 18.6 | 1.5 | 10.3 |  |  |  |  |  | 
2 | CC(C)(C)NCc1cc(Nc2ccnc3cc(Cl)ccc23)cc(-c2ccc(F)cc2)c1O |  |  |  |  |  |  | 1 |  |  | 1 |  |  |  |  |  | 1 | 1 | 16.5 | 3 | 1.7 | Delta MST (Plasmodium berghei [17]): 16.6 days; Delta MST (Plasmodium berghei [19]): 12.4 days; Delta MST (Plasmodium berghei [21]): 18 days; Delta MST (Plasmodium berghei [22]): 14.4 days; Delta MST (Plasmodium berghei [24]): 8.9 days; Delta MST (Plasmodium berghei [25]): 15.2 days; Delta MST (Plasmodium berghei [27]): 11.9 days; Delta MST (Plasmodium berghei [28]): 7.5 days
3 | CCN(CC)Cc1cc(Nc2cc[n+]([O-])c3cc(Cl)ccc23)cc(-c2ccccc2F)c1O | -0.1 | 12.2 | 20.1 days | 4 | 15.6 | -0.1 |  | 48.4 | 6.1 | 3 | 35.6 | 2 | 31.9 | 1.5 | 17.1 |  |  |  | 1 |  | 
4 | CC(C)(C)NCc1cc(Nc2cc[n+]([O-])c3cc(Cl)ccc23)cc(-c2ccccc2)c1O | -0.3 | 21 | 23.2 days | 3 | 15.5 | -0.1 | 1 |  | 12.5 | 2 | 14 | 3 | 14.5 | 4.5 | 21 | 1 |  |  | 1 |  | 
5 | CCN(CC)Cc1cc(Nc2cc[n+]([O-])c3cc(Cl)ccc23)cc(-c2ccccc2)c1O | 0.3 | 17.4 |  | 3 | 19.9 | 0.3 | 2 | 26.3 | 7.7 | 5 | 23.9 | 3 | 24.9 | 5.1 | 29.6 |  |  |  |  |  | 
6 | CCN(CC)Cc1cc(Nc2cc[n+]([O-])c3cc(Cl)ccc23)cc(-c2ccccc2Cl)c1O | -0.2 | 19.2 | 33.4 days | 5 | 34.9 | -0.2 | 2 | 27.4 | 8 | 3 |  | 3 | 41.9 | 6.4 | 25.8 |  |  |  | 1 |  | 
7 | CCN(CC)Cc1cc(Nc2ccnc3cc(Cl)ccc23)cc(-c2ccccc2)c1O |  |  |  | 5 |  |  | 5 | 10.4 |  | 5 |  | 5 |  |  |  | 5 | 2 | 11.9 | 5 | 0.3 | Delta MST (Plasmodium berghei [24]): 0.7 days; Delta MST (Plasmodium berghei [28]): 0.3 days
8 | CCN(CC)Cc1cc(Nc2cc[n+]([O-])c3cc(Cl)ccc23)cc(-c2ccc(F)cc2)c1O | 0.5 | 14.1 |  |  | 23.6 | 2.1 | 4 | 19.7 | 10.5 | 5 | 15 | 4 | 8.6 | 5.1 | 21.7 |  |  |  | 2 |  | 
9 | CCN(CC)Cc1cc(Nc2cc[n+]([O-])c3cc(Cl)ccc23)cc(-c2cccc(Cl)c2)c1O | 0.3 | 16.5 | 28.9 days | 3 | 25.6 | 0.7 | 2 | 27.4 | 9.7 | 4 | 16.4 | 4 | 21.9 | 2.1 | 25.9 |  |  |  | 2 |  | 
10 | CC(C)(C)NCc1cc(Nc2ccnc3cc(Cl)ccc23)cc(-c2ccc(C(F)(F)F)cc2)c1O |  |  |  | 3 |  |  |  |  |  |  |  |  |  |  |  |  | 1 | 10.4 | 2 | 0.2 | Delta MST (Plasmodium berghei [17]): 12.1 days; Delta MST (Plasmodium berghei [19]): 10.7 days; Delta MST (Plasmodium berghei [21]): 21.2 days; Delta MST (Plasmodium berghei [22]): 11.7 days; Delta MST (Plasmodium berghei [24]): 11.8 days; Delta MST (Plasmodium berghei [25]): 14.9 days; Delta MST (Plasmodium berghei [27]): 9.1 days; Delta MST (Plasmodium berghei [28]): 3.4 days
11 | CC(C)(C)NCc1cc(Nc2cc[n+]([O-])c3cc(Cl)ccc23)cc(-c2ccc(Cl)c(Cl)c2)c1O | -0.3 | 5.9 | 25.9 days | 2 | 23.2 | -0.1 | 1 |  | 2.9 | 1 |  | 3 | 25.9 | 0.5 | 8.9 |  |  |  |  |  | 
12 | CCN(CC)Cc1cc(Nc2ccnc3cc(Cl)ccc23)cc(-c2c(F)c(F)c(F)c(F)c2F)c1O |  |  |  | 5 |  |  | 5 | 7.4 |  | 4 |  | 5 |  |  |  | 1 | 2 | 18.8 | 4 | 3.5 | Delta MST (Plasmodium berghei [21]): 18.8 days; Delta MST (Plasmodium berghei [24]): 12.9 days; Delta MST (Plasmodium berghei [25]): 20.5 days; Delta MST (Plasmodium berghei [27]): 47 days; Delta MST (Plasmodium berghei [28]): 7.9 days
13 | CCCCN(CCCC)Cc1cc(Nc2cc[n+]([O-])c3cc(Cl)ccc23)cc(-c2ccc(Cl)cc2)c1O | 0.4 | 3.2 | 12 | 1 | 8 | -0.2 |  |  | -0.2 |  | 31.7 |  | 21.2 | 0.4 | 2.2 |  |  |  |  | 0.4 | 
14 | CCN(CC)Cc1cc(Nc2ccnc3cc(Cl)ccc23)cc(-c2ccc(Cl)cc2)c1O [TEBAQUINE] |  |  |  | 1 |  |  | 5 |  |  | 4 |  | 2 |  |  |  | 1 | 1 | 30.2 | 5 | 0.1 | Delta MST (Plasmodium berghei [17]): 11.2 days; Delta MST (Plasmodium berghei [21]): 33.7 days; Delta MST (Plasmodium berghei [22]): 11.9 days; Delta MST (Plasmodium berghei [24]): 20.7 days; Delta MST (Plasmodium berghei [27]): 11.9 days; Delta MST (Plasmodium berghei [28]): 0.1 days
